A selection: hits, their analogues and other compounds. The true share with any hit is near 4.3%.
APP 5'UTR act: activates APP 5'UTR luciferase reporter; SH-SY5Y APP 5'UTR luciferase reporter, luminescence; zero percent = DMSO vehicle wells; activation, % at 2 µM; hit rate 1% among 190,000;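 active = activation above a set limit, based on mean plus 3 SD of controls, cut at about 140% in these data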
FLuc inhib CS: counter-screen for luciferase assay inhibitors: firefly luciferase inhibition; hit rate 1.5% among 200,000; P08659; inhibition, % at 10 µM; ATPLite firefly luciferase biochemical luminescence, 10 min;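 active = inhibition above about 50% when tested at 10 µM, limit read from the data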
Target sequence (P08659 whole entry, looked up): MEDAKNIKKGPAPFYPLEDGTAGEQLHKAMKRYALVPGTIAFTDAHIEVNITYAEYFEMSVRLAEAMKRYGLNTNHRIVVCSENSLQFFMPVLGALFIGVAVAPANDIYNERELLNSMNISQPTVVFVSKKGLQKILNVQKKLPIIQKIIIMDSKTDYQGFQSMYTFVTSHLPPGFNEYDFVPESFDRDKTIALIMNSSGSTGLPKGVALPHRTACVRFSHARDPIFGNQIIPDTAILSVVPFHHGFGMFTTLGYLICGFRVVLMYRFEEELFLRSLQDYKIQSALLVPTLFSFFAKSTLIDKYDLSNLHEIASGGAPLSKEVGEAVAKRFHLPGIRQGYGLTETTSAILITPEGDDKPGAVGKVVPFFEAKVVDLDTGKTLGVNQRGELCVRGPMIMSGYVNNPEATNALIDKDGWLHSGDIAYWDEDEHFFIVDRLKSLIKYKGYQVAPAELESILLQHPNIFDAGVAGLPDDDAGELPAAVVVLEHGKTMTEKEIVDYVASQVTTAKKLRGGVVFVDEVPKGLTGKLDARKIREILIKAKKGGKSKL
FLuc act counter: firefly luciferase counter-screen for stimulation assays; activation factor at 10 µM; ATPlite luciferase biochemical, luminescence, 10 min; 0 = ATP-free wells, 1 = DMSO control; 200,000 tested, under 10 active; P08659;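 active = luciferase activation factor, scaled between plate controls, of at least 2 with compound at 10 µM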
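Assay system: Luciferase/luciferin reagent mix; Medium: PBS as buffer for the ATP substrate; Dosing: test compounds dosed from 2 mM stocks in 100% DMSO; Times: 10 min, room temperature; Signal: luminescence from luciferase reaction; Read-out: luciferase activation; Controls: No-ATP low control, compound-free enzyme-plus-ATP high control.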
NF-kB expr up: compounds increasing NF-kB expression in human neuronal cells. NF-kB reporter expression; hits give high values. AID 1239. hit rate 1.6% among 190,000. fold change at 12.5 µM; in the data active = fold change above about 3.3
STAT1 activator: increases IFN-gamma driven STAT1 reporter signal | NIH 3T3 STAT1-luciferase reporter, luminescence; 100% = IFN-gamma alone, no compound | activation (% of control), % at 5.5 µM | hit rate 2.6% among 200,000 | AID 932;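 active = activation above the screen-wide mean activation plus 3 SD, cut at about 130% in these data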
Numbers stand for hits.

For NC(=O)C(=O)N/N=C1\CCc2ccccc21 the results were APP 5'UTR act inactive, FLuc inhib CS inactive, FLuc act counter inactive, NF-kB expr up inactive and STAT1 activator 131.
Screening Cc1ccccc1/C=N\NC(=O)c1ccccc1-n1cccc1 returned APP 5'UTR act inactive, FLuc inhib CS inactive, FLuc act counter inactive, NF-kB expr up inactive and STAT1 activator inactive.
Screening O=C(Nc1ccc(-c2cn3ccsc3n2)cc1)C1CCCC1 returned APP 5'UTR act inactive, FLuc inhib CS 88, FLuc act counter inactive, NF-kB expr up 4 and STAT1 activator inactive.
`CC1=CC(C)(C)N2C(=O)C3(C(C#N)=C(N)Oc4cc(O)ccc43)c3cccc1c32` (stereo unspecified) gave APP 5'UTR act inactive, FLuc inhib CS inactive, FLuc act counter inactive, NF-kB expr up inactive and STAT1 activator 131.
O=c1oc2ccccc2cc1-c1nc(-c2ccccc2)no1 was read as APP 5'UTR act inactive, FLuc inhib CS 75, FLuc act counter inactive, NF-kB expr up 4.1 and STAT1 activator 145.
For CN(C)c1ccc(/C=N\NC(=O)c2csnn2)cc1 the results were APP 5'UTR act inactive, FLuc inhib CS 60, FLuc act counter inactive, NF-kB expr up 3.4 and STAT1 activator inactive.
For CC(=O)N=c1n(C)c2ccccc2n1CCOc1ccccc1 the results were APP 5'UTR act inactive, FLuc inhib CS inactive, FLuc act counter inactive, NF-kB expr up inactive and STAT1 activator inactive.
Screening O=C(CC(=O)Nc1ccccn1)Nc1ccccn1 returned APP 5'UTR act inactive, FLuc inhib CS inactive, FLuc act counter inactive, NF-kB expr up inactive and STAT1 activator inactive.
`CCCc1ccc(-c2ccc(C(=O)O)cc2)nc1` gave APP 5'UTR act inactive, FLuc inhib CS inactive, FLuc act counter inactive, NF-kB expr up inactive and STAT1 activator 131.3.
`Cc1ccc(C(=O)NNC(=O)c2ccco2)cc1` gave APP 5'UTR act inactive, FLuc inhib CS 57, FLuc act counter inactive, NF-kB expr up inactive and STAT1 activator inactive.
Screening CSC(=S)NCc1cccnc1 returned APP 5'UTR act inactive, FLuc inhib CS inactive, FLuc act counter inactive, NF-kB expr up inactive and STAT1 activator inactive.
COCC(=O)n1nc(-c2ccccc2)nc1NCc1ccc(N(C)C)cc1 was read as APP 5'UTR act inactive, FLuc inhib CS inactive, FLuc act counter inactive, NF-kB expr up inactive and STAT1 activator 142.
Screening CCN(CC)S(=O)(=O)c1cc(C(=O)Nc2ccc(Cl)cn2)ccc1C returned APP 5'UTR act 183, FLuc inhib CS inactive, FLuc act counter inactive, NF-kB expr up inactive and STAT1 activator 135.
CCOC(=O)c1cc2c(nc1C)-c1cc(Cl)cc(Cl)c1OC2O (stereo unspecified) was read as APP 5'UTR act inactive, FLuc inhib CS inactive, FLuc act counter inactive, NF-kB expr up inactive and STAT1 activator inactive.
Screening O=C1NC(Nc2nccs2)(C(F)(F)F)C(=O)N1CCc1ccccc1 (stereo unspecified) returned APP 5'UTR act inactive, FLuc inhib CS inactive, FLuc act counter inactive, NF-kB expr up inactive and STAT1 activator inactive.
For CCCCN(Cc1ccccc1)S(=O)(=O)c1cc(Br)cc2c1N(C(C)=O)C(C)C2 (stereo unspecified) the results were APP 5'UTR act inactive, FLuc inhib CS inactive, FLuc act counter inactive, NF-kB expr up inactive and STAT1 activator inactive.
Screening COc1ccc(-c2noc(CCc3ccccc3)n2)cc1 returned APP 5'UTR act inactive, FLuc inhib CS inactive, FLuc act counter inactive, NF-kB expr up inactive and STAT1 activator 134.
Screening CN(CC(=O)Nc1ccc(Cl)cc1)c1ccc(S(=O)(=O)N2CCCCC2)cc1[N+](=O)[O-] returned APP 5'UTR act inactive, FLuc inhib CS inactive, FLuc act counter inactive, NF-kB expr up inactive and STAT1 activator inactive.
For O=C1N/C(=C\c2ccc(O)cc2)C(=O)c2ccccc21 the results were APP 5'UTR act inactive, FLuc inhib CS 93, FLuc act counter inactive, NF-kB expr up inactive and STAT1 activator inactive.
For COc1cc(OC)cc(C(=O)NCCC(=O)NCCc2ccc(OC)c(OC)c2)c1 the results were APP 5'UTR act inactive, FLuc inhib CS inactive, FLuc act counter inactive, NF-kB expr up inactive and STAT1 activator inactive.
`COc1ccc(N2C(N)=NC(N)=NC2(C)C)cc1` gave APP 5'UTR act inactive, FLuc inhib CS inactive, FLuc act counter inactive, NF-kB expr up 3.9 and STAT1 activator inactive.
Screening CC1(C)CNC(=O)c2sc(NC(=O)c3ccccc3)nc2C1 returned APP 5'UTR act inactive, FLuc inhib CS inactive, FLuc act counter inactive, NF-kB expr up inactive and STAT1 activator inactive.
For CCOc1cc(Br)c(Br)c(C=Nc2ccc(NC(C)=O)cc2)c1O the results were APP 5'UTR act inactive, FLuc inhib CS inactive, FLuc act counter inactive, NF-kB expr up inactive and STAT1 activator inactive.
